Data set [1] deals with SARS-CoV-2. Nature of the data set: CPE-based antiviral assay in Vero E6 cells. In kind it is cell-based, SARS-CoV-2 (hCoV/Korea/KCDC-03/2020).
The nature of data set [2]: Cytotoxicity in mock-infected Vero E6 cells. In kind it is cell-based. Conditions: African green monkey.
Data set [3] relates to SARS-CoV-2. Nature of the data set: Image-based. It is filed as cell-based, SARS-CoV-2 (hCoV/Korea/KCDC-03/2020). Particulars: Severe acute respiratory syndrome coronavirus 2, 48 h, MOI 2.5, 48 h post-infection.
For data set [4], the system named is SARS-CoV-2. Nature of the data set: RT-qPCR of intracellular SARS-CoV-2 RNA in hPSC-CMs. In kind it is cell-based. Conditions: 0.3 μM and 1 μM. A general note: In qPCR the cycle at which signal appears reflects the starting amount.
The nature of data set [5]: Cell viability assay. Particulars: human. It is filed as cell-based. In a few lines:
(§1)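 Cardiomyocytes were differentiated from H9 hESCs or CMC-hiPSC-011 hiPSCs (CHIR99021, then Wnt inhibitor C59; lactate selection days 10–15). They were exposed to graded drug concentrations (DMSO stocks) for 24 h or 48 h. Viability was read by MTS, absorbance 490 nm. CC50 came from four-parameter nonlinear regression. Mean ± SD of at least two independent experiments in triplicate.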

A further data set deals with hERG currents (Homo sapiens, UniProt Q12809). Nature of the data set: cell-based.
Chain of hERG currents (Q12809 whole entry): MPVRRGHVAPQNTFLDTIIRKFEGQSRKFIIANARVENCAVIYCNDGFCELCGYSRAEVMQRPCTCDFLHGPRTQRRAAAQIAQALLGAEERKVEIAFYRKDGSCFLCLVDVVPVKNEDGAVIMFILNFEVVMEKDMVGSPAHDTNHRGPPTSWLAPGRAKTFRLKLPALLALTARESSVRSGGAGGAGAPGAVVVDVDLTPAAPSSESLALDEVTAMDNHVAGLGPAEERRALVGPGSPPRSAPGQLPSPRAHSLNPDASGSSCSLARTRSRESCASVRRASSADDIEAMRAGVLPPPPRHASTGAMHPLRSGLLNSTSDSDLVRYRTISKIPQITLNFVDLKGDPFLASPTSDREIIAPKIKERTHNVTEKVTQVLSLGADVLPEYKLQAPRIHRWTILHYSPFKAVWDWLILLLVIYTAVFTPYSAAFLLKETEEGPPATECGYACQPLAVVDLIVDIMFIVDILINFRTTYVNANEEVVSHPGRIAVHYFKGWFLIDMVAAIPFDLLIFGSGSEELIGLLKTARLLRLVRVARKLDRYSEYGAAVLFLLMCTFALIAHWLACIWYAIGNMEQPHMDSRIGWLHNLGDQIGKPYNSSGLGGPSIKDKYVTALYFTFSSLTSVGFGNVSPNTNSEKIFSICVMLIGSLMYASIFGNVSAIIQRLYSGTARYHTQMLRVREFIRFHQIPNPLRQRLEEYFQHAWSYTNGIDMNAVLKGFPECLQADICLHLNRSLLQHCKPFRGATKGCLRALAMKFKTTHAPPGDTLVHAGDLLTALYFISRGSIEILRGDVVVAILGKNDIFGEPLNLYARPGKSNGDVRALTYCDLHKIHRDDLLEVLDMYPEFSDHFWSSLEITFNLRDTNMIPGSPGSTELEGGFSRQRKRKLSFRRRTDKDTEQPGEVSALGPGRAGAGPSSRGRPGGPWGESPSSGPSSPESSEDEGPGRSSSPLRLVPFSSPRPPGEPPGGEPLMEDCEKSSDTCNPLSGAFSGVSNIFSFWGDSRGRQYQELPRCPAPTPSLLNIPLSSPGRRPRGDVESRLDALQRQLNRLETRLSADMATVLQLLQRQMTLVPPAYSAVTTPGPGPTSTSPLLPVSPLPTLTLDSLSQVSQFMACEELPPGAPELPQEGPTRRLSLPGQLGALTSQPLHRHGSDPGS
The test system of data set [6] is SARS-CoV-2. It is filed as cell-based. Particulars: for reduction in SARS-CoV-2 titers: 33 μM.
Data set [7] is described as follows: Cell viability assay. Conditions: human. It is filed as cell-based. A digest of the protocol: as §1
This is another data set of the same source.

In another data set the test system is hPSC-CMs. Nature of the data set: Electrophysiological characterization of hPSC-CMs. In kind it is cell-based, human. Particulars: for repolarization: dofetilide 10 nM, E4031 30 nM.
Where [8] appears, read: hESC-CMs (human embryonic stem cell-derived cardiomyocytes).

Where two headings read alike, the source gives them in different places. Where only a bound is given, the exact number is not on record here.

Take `NC(=O)c1nc(F)c[nH]c1=O` [Favipiravir (T-705), favipiravir]: the “in vitro antiviral activity against SARS-CoV-2” value with SARS-CoV-2 [1] is listed as “no apparent in vitro antiviral activity”.

As for `CCC(CC)COC(=O)[C@H](C)N[P@](=O)(OC[C@H]1O[C@@](C#N)(c2ccc3c(N)ncnn23)[C@H](O)[C@@H]1O)Oc1ccccc1` [Remdesivir], in data set [2], the CC50 at 72 h is > 100 µM. In the data set with SARS-CoV-2 [3] (hESC-CMs), this compound gave a concentration giving a half-maximal response (EC50) of 0.6 µM and a concentration for an effect of 90% (EC90) of 1.3 µM. In addition, in the data set on SARS-CoV-2 [3] (hiPSC-CMs), the half-maximal effective concentration (EC50) is 0.2 µM and the 90% effect concentration (EC90) came out at 0.33 µM. Besides, in the data set on SARS-CoV-2 [4], the “intracellular viral mRNA synthesis” value is given as “complete inhibition”. In the data set on hiPSC-CMs (30 min exposure), the “concentration that reduced Na+ peak amplitudes and spontaneous beating rates, followed by complete cessation of spontaneous beating” value is ≥ 30 µM; the “field potential duration (FPD)” value is “dose-dependent prolongations of FPD”. In addition, the “Early afterdepolarizations (EADs) and delayed afterdepolarizations (DADs)” value in the data set with hiPSC-CMs (data not shown) was “not detected”. In “Cell viability assay [5]”, the CC50 at 24 h is 39.4 µM and the CC50 at 48 h amounted to 15.6 µM. At hERG currents, the IC50 was > 100 µM. The “selectivity index (SI)” value with SARS-CoV-2 [1] (CC50/EC50) is on record as > 50. The viral particle production result in the data set on SARS-CoV-2 [6] (hESC-CMs and hiPSC-CMs, 0.3 μM and 1 μM remdesivir) is on record as “Complete suppression”. For the same compound, the “reduction of viral titer” value with SARS-CoV-2 [6] (hPSC-CMs, 0.1 μM) is recorded as “minimal reduction”. In the data set “Cell viability assay [7]” (setting [8]), this compound displayed a CC50 at 24 h of 17.7 µM and a CC50 at 48 h of 10.2 µM. In the data set “Cell viability assay [7]” (hPSC-CMs (hESC-CMs and hiPSC-CMs)), this compound came in with a cytotoxic concentration (CC50) of 10.2 to 39.4 µM.

Take `CCN(CC)CCCC(C)Nc1ccnc2cc(Cl)ccc12` (centres unmarked) [Chloroquine]: the CC50 at 72 h in data set [2] is > 100 µM. Besides, in the data set on SARS-CoV-2 [3] (hESC-CMs), the half-maximal effective concentration (EC50) was 27.9 µM and the 90% effect concentration (EC90) is > 84.9 µM. Besides, in the data set on SARS-CoV-2 [3] (hiPSC-CMs), a half-maximal effect (EC50) was put at 12.1 µM and the concentration for an effect of 90% (EC90) came out at 24.1 µM. In addition, in the data set on hiPSC-CMs (30 min exposure), the “Na+ peak amplitude and T-wave” value is “pronounced reduction of Na^+ peak amplitude and T-wave flattening”; the “field potential duration (FPD)” value was “increased the field potential duration (FPD) of hiPSC-CMs in a dose-dependent manner”. Moreover, the “infectious viral particle production” value in the data set with SARS-CoV-2 [6] (hESC-CMs and hiPSC-CMs, highest tested concentration) is listed as “complete suppression”. Besides, the “reduction in SARS-CoV-2 titers” value in the data set with SARS-CoV-2 [6] (hESC-CMs) was 2.3 log10 PFU/ml. Further, in the data set with SARS-CoV-2 [6] (hPSC-CMs, 11 μM), the “effect on viral titers” value is on record as “did not affect”. For the same compound, the “reduction in SARS-CoV-2 titers” value with SARS-CoV-2 [6] (hiPSC-CMs) came to 0.3 log10 PFU/ml. For the same compound, the CC50 at 48 h in the data set “Cell viability assay [7]” (setting [8]) is 84.9 µM.

For the compound `Cc1cccc(CCN2CCC(C(=O)c3ccc(NS(C)(=O)=O)cc3)CC2)n1` [E4031], the repolarization result in the data set with hPSC-CMs is “significantly delayed”.

For `CCN(CCO)CCCC(C)Nc1ccnc2cc(Cl)ccc12` (centres unmarked) [Hydroxychloroquine, hydroxychloroquine], it took 76.1 µM to reach half-maximal cytotoxicity in [2] (CC50 at 72 h).

In the case of `CN(CCOc1ccc(NS(C)(=O)=O)cc1)CCc1ccc(NS(C)(=O)=O)cc1` [dofetilide], the repolarization result in the data set with hPSC-CMs is listed as “significantly delayed”.

As for `CC(C)NCC(O)c1ccc(O)c(O)c1` (centres unmarked) [isoprenaline], in the data set with hPSC-CMs (100 nM), the “rate of AP” value is “substantially increased”.

By CC50 is commonly meant the concentration that lowers cell viability or growth by half. In general, EC50 refers to the concentration at which the effect is half-maximal. The EC90 is the concentration needed for an effect of 90%. By IC50 is commonly meant the concentration that inhibits the measured activity by half.
